The values that follow come from ChEMBL document CHEMBL1145811, “Synthesis and antibacterial activity of a novel series of acylides: 3-O-(3-pyridyl)acetylerythromycin A derivatives” (J Med Chem, 2003).

In brackets after ≈: the same amount, converted by molar mass. Some results are limits rather than exact numbers.

The AUC is concentration integrated over time. For orientation: Cmax means the highest concentration seen after dosing. For orientation: ED50 means the dose at which the effect has come halfway, by size or by number of responders. High values mean weaker potency, low ones greater potency.

Data set [1] is described as follows: Area under the curve was determined for the compound from the lung of mice following a single oral dose of 10 mg/kg (data represent mean in 3 mice). The class given is ADME, organism-based. The conditions noted are these: mouse, read-out: AUC 0-8. Also noted: dose 10 mg/kg, route oral. The gist of the method: (§1)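 Mice received a single 10 mg/kg oral dose. Serum and lung were sampled for drug levels. Cmax is in µg/mL and AUC over 0–8 h is in µg·h/mL. Values are the mean of three mice.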

Data set [2] has as its system Mus musculus. The experiment in a line: Survival rate of mouse inoculated intraperitoneally with 5.05*10e7 CFU of erythromycin-susceptible strain Streptococcus pneumoniae IID553 after treatment with 0.3 mg of compound. Type of data set: functional. The gist of the method:
(§2)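 Mouse protection test: mice were infected intraperitoneally with 5.05 × 10^7 CFU/mouse, then given the macrolide orally 1 h after inoculation. Survival was recorded as the read-out.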

The nature of data set [3]: Area under the curve was determined for the compound from the serum of mice following a single oral dose of 10 mg/kg (data represent mean in 3 mice). The class given is ADME, organism-based. Set-up: dose 10 mg/kg, route oral. The conditions noted are these: mouse, read-out: AUC 0-8. The gist of the method: as §1
Data set [4] concerns Staphylococcus aureus. The experiment in a line: In vitro minimum inhibitory concentration for antibacterial activity against Staphylococcus aureus SR138 (constitutively MLSb-resistant strain encoded by the erm(A) gene). Type of data set: functional. A digest of the protocol: (§3)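 Agar dilution MIC determined by the Japan Society of Chemotherapy standard method for aerobic bacteria.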

Data set [5] deals with Mus musculus. The experiment in a line: Survival rate of mouse inoculated intraperitoneally with 5.05*10e7 CFU of erythromycin-susceptible strain Streptococcus pneumoniae IID553 after treatment with 3 mg of compound. Type of data set: functional. A digest of the protocol: as §2
Data set [6] is described as follows: Maximum concentration in the serum of mice following a single oral dose of 10 mg/kg (data represent mean in 3 mice). The class given is ADME, organism-based. Set-up: dose 10 mg/kg, route oral. The conditions noted are these: mouse. The gist of the method: as §1
In data set [7] the test system is Streptococcus pneumoniae. As to the kind of experiment: In vitro minimum inhibitory concentration for antibacterial activity against erythromycin-susceptible strain Streptococcus pneumoniae IID553. Type of data set: functional. The gist of the method:
(§4)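 MIC by agar dilution following the Japan Society of Chemotherapy standard method for aerobic bacteria. S. aureus 209P-JC and S. pneumoniae IID553 are erythromycin-susceptible strains.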

Data set [8] in a line: Maximum concentration in the lung of mice following a single oral dose of 10 mg/kg (data represent mean in 3 mice). The conditions noted are these: mouse. Set-up: dose 10 mg/kg, route oral. The class given is ADME, organism-based. A digest of the protocol: as §1
Data set [9] concerns Haemophilus influenzae. The experiment in a line: In vitro minimum inhibitory concentration for antibacterial activity against Haemophilus influenzae ATCC 33533 (ampicillin-resistant strain that produces beta-lactamase). The class given is functional. The gist of the method:
as §3

Data set [10] has as its system Streptococcus pneumoniae. The experiment in a line: In vitro minimum inhibitory concentration for antibacterial activity against Streptococcus pneumoniae 211 (MLSb-resistant strain encoded by the erm(B) gene). Type of data set: functional. A digest of the protocol: as §3
In data set [11] the test system is Streptococcus pneumoniae. As to the kind of experiment: In vitro minimum inhibitory concentration for antibacterial activity against Streptococcus pneumoniae 210 (efflux-resistant strain encoded by the mef(A) gene). Type of data set: functional. The gist of the method:
as §3

Data set [12] concerns Staphylococcus aureus. As to the kind of experiment: In vitro minimum inhibitory concentration for antibacterial activity against Staphylococcus aureus B1 (inducibly MLSb-resistant strain encoded by the erm(C) gene). The class given is functional. The gist of the method: as §3
The test system of data set [13] is Staphylococcus aureus. The experiment in a line: In vitro minimum inhibitory concentration for antibacterial activity against erythromycin-susceptible strain Staphylococcus aureus […]. The class given is functional. A digest of the protocol: as §4
The subject of data set [14] is Haemophilus influenzae. As to the kind of experiment: In vitro minimum inhibitory concentration for antibacterial activity against Haemophilus influenzae ATCC 43095 (ampicillin-susceptible strain that does not produce beta-lactamase). Type of data set: functional. A digest of the protocol: as §3
For data set [15], the system named is Streptococcus pneumoniae. As to the kind of experiment: In vitro minimum inhibitory concentration for antibacterial activity against erythromycin susceptible strain Streptococcus pneumoniae IID553. Type of data set: functional.
Data set [16] deals with Staphylococcus aureus. As to the kind of experiment: In vitro minimum inhibitory concentration for antibacterial activity against erythromycin susceptible strain Staphylococcus aureus Smith. The class given is functional.
Data set [17] deals with Mus musculus. The experiment in a line: Effective dose in vivo, in mouse inoculated intraperitoneally with 7.05*10e2 CFU of erythromycin susceptible strain Streptococcus pneumoniae IID553. The conditions noted are these: ip. Type of data set: functional. A digest of the protocol: (§5)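 Mouse protection test: mice were infected intraperitoneally with erythromycin-susceptible S. aureus Smith or S. pneumoniae IID553. Compounds were given orally 1 h after inoculation.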

In data set [18] the test system is Mus musculus. As to the kind of experiment: Effective dose in vivo, in mouse inoculated intraperitoneally with 5.09*10e7 CFU of erythromycin susceptible strain Staphylococcus aureus Smith. Type of data set: functional. Conditions: ip. A digest of the protocol:
as §5

Data set [19] relates to Mus musculus. The experiment in a line: Effective dose in vivo, in mouse inoculated intraperitoneally with 5.80*10e7 CFU of erythromycin susceptible strain Staphylococcus aureus Smith. Type of data set: functional. Conditions: ip. A digest of the protocol:
as §5

Data set [20] has as its system Mus musculus. The experiment in a line: Effective dose in vivo, in mouse inoculated intraperitoneally with 1.47*10e3 CFU of erythromycin susceptible strain Streptococcus pneumoniae IID553. Type of data set: functional. The conditions noted are these: ip. A digest of the protocol:
as §5

Turning to `CC[C@H]1OC(=O)[C@H](C)[C@@H](OC(=O)Cc2cccnc2)[C@H](C)[C@@H](OC2O[C@H](C)C[C@H](N(C)C)[C@H]2O)[C@@]2(C)C[C@@H](C)[C@H](OC(=O)O2)[C@H](C)[C@H]2OC(=O)O[C@@]21C` (stereo not given in full), the AUC in data set [1] turned out to be 2460 ng·h/mL; in [3], 230 ng·h/mL. For the same molecule, the Survival rate in the data set on Mus musculus [2] is recorded as 30%; in the data set with Mus musculus [5], 90%. Further, the MIC is over 100 µg/mL with Staphylococcus aureus [4]; 0.025 µg/mL (≈ 0.0334 µM) against Streptococcus pneumoniae [7]; 0.78 µg/mL (≈ 1.04 µM) in the data set on Haemophilus influenzae [9]; 100 µg/mL (≈ 134 µM) in the data set on Streptococcus pneumoniae [10]; 0.1 µg/mL (≈ 0.134 µM) against Streptococcus pneumoniae [11]; 0.2 µg/mL (≈ 0.267 µM) against Staphylococcus aureus [12]. The MIC is 0.1 µg/mL (≈ 0.134 µM) against Staphylococcus aureus [13] and 0.78 µg/mL (≈ 1.04 µM) against Haemophilus influenzae [14]. In addition, the Cmax in [6] was found to be 120 ng/mL; in data set [8], 1350 ng/mL.
On to `CC[C@H]1OC(=O)[C@H](C)[C@@H](O[C@H]2C[C@@](C)(OC)[C@@H](O)[C@H](C)O2)[C@H](C)[C@@H](O[C@@H]2O[C@H](C)C[C@H](N(C)C)[C@H]2O)[C@](C)(O)C[C@@H](C)CN(C)[C@H](C)[C@@H](O)[C@]1(C)O` [AZITHROMYCIN], for which the MIC in the data set on Streptococcus pneumoniae [15] was 0.1 µg/mL (≈ 0.134 µM); against Staphylococcus aureus [4] it was over 100 µg/mL; in the data set with Staphylococcus aureus [16] it was 0.78 µg/mL (≈ 1.04 µM); in the data set with Streptococcus pneumoniae [7], 0.1 µg/mL (≈ 0.134 µM); in the data set on Haemophilus influenzae [9] it was 1.56 µg/mL (≈ 2.08 µM); against Streptococcus pneumoniae [10] it was over 100 µg/mL. Besides, the MIC is 0.78 µg/mL (≈ 1.04 µM) in the data set on Streptococcus pneumoniae [11], over 100 µg/mL against Staphylococcus aureus [12], 0.39 µg/mL (≈ 0.521 µM) against Staphylococcus aureus [13] and 1.56 µg/mL (≈ 2.08 µM) against Haemophilus influenzae [14]. Besides, the Survival rate in the data set with Mus musculus [2] was 50%; in the data set on Mus musculus [5] it was 100%. Besides, the ED50 with Mus musculus [17] worked out at 13.9 mg/kg; in the data set on Mus musculus [18], 15.7 mg/kg.
`CC[C@H]1OC(=O)[C@H](C)[C@@H](O[C@H]2C[C@@](C)(OC)[C@@H](O)[C@H](C)O2)[C@H](C)[C@@H](O[C@@H]2O[C@H](C)C[C@H](N(C)C)[C@H]2O)[C@](C)(OC)C[C@@H](C)C(=O)[C@H](C)[C@@H](O)[C@]1(C)O` [CLARITHROMYCIN]: the MIC was 0.025 µg/mL (≈ 0.0334 µM) against Streptococcus pneumoniae [15]; over 100 µg/mL against Staphylococcus aureus [4]; 0.2 µg/mL (≈ 0.267 µM) against Staphylococcus aureus [16]; 0.05 µg/mL (≈ 0.0668 µM) with Streptococcus pneumoniae [7]; 3.13 µg/mL (≈ 4.18 µM) against Haemophilus influenzae [9]; over 100 µg/mL with Streptococcus pneumoniae [10]. Also, the MIC in the data set on Streptococcus pneumoniae [11] was 0.78 µg/mL (≈ 1.04 µM); against Staphylococcus aureus [12], over 100 µg/mL; against Staphylococcus aureus [13] it was 0.1 µg/mL (≈ 0.134 µM); against Haemophilus influenzae [14], 6.25 µg/mL (≈ 8.36 µM). In addition, the AUC turned out to be 30400 ng·h/mL in data set [1] and 1310 ng·h/mL in data set [3]. Moreover, the Survival rate with Mus musculus [2] was determined as 50%; in the data set on Mus musculus [5] it was 100%. Also, the Cmax in [6] was determined as 1210 ng/mL; in data set [8], 14100 ng/mL. The ED50 in the data set with Mus musculus [19] was determined as 7.6 mg/kg; with Mus musculus [20], 13.5 mg/kg.
Consider `CC[C@H]1OC(=O)[C@H](C)[C@@H](O[C@H]2C[C@@](C)(OC)[C@@H](O)[C@H](C)O2)[C@H](C)[C@@H](O[C@@H]2O[C@H](C)C[C@H](N(C)C)[C@H]2O)[C@](C)(O)C[C@@H](C)C(=O)[C@H](C)[C@@H](O)[C@]1(C)O` [ERYTHROMYCIN], for which the MIC was determined as 0.1 µg/mL (≈ 0.136 µM) against Streptococcus pneumoniae [15] and 0.2 µg/mL (≈ 0.273 µM) in the data set with Staphylococcus aureus [16]. In addition, the ED50 in the data set on Mus musculus [17] is 111 mg/kg; in the data set with Mus musculus [18] it was 56.6 mg/kg.
